Experimental data as given in article PMC9444296 (Investigative Radiology, 2022).
Where two headings read alike, the source gives them in different places. Where no end group is shown, it is not given here.

Experiments:
[1] = Hepatocyte metabolic stability, negative and positive controls; type: in vitro ADME; conditions: hepatocyte incubation
[2] = test system: LNCaP human prostate tumors; experiment: Contrast-enhanced MRI of LNCaP prostate tumor xenografts in rats; type: in vivo, rat; conditions: 0.1 mmol/kg IV, 3 T, n = 3
Summary of the method: (§1)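 Male rats carried subcutaneous flank xenografts of 4 × 10⁶ PC3 or 8 × 10⁶ LNCaP cells in Matrigel-PBS (1:1) and were imaged once tumours exceeded 100 mm³. Scans used 1 mm slices, 2 averages and a 128 × 128 matrix. The same tumour-bearing rats were reused across agents and doses, with a clinical Gd agent at 0.1 mmol Gd/kg as comparator.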

[3] = cited from earlier work
[4] = test system: PC3 human prostate cancer xenografts; experiment: Contrast-enhanced MRI of PC3 prostate tumor xenografts in rats; type: in vivo, rat; conditions: PC3 tumors in rats, 0.1 mmol/kg IV, 3 T, n = 6
Summary of the method: as §1

CYP2C8 = CYP2C8 (Homo sapiens, UniProt P10632); experiment: CYP2C8 inhibition in human liver microsomes; type: in vitro ADME; conditions: CYP2C8, positive control selective inhibitor
CYP1A2 = conditions: positive control 50 μM, CYP1A2, human primary hepatocytes
CYP2B6 [5] = conditions: positive control 1000 μM, CYP2B6, human primary hepatocytes
CYP2D6 = CYP2D6 (Homo sapiens, UniProt P10635); experiment: CYP2D6 inhibition in human liver microsomes; type: in vitro ADME; conditions: CYP2D6, positive control selective inhibitor, human liver microsomes
CYP2C9 = CYP2C9 (Homo sapiens, UniProt P11712); experiment: CYP2C9 inhibition in human liver microsomes; conditions: CYP2C9, positive control selective inhibitor, human liver microsomes
[6] = Metabolic pathway study in human liver microsomes; type: in vitro ADME; conditions: 120 minutes
CYP2B6 [7] = target: CYP2B6 (Homo sapiens, UniProt P20813); conditions: CYP2B6, positive control selective inhibitor, human liver microsomes
EDB protein fragment = EDB protein fragment (Homo sapiens, UniProt P02751); conditions: cited from earlier work
EDB protein fragment, sequence (P02751 1271-1359 limits assumed): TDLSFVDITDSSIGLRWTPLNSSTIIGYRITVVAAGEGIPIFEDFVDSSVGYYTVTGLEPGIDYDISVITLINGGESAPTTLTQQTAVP

CYP2C8, sequence (P10632 whole entry): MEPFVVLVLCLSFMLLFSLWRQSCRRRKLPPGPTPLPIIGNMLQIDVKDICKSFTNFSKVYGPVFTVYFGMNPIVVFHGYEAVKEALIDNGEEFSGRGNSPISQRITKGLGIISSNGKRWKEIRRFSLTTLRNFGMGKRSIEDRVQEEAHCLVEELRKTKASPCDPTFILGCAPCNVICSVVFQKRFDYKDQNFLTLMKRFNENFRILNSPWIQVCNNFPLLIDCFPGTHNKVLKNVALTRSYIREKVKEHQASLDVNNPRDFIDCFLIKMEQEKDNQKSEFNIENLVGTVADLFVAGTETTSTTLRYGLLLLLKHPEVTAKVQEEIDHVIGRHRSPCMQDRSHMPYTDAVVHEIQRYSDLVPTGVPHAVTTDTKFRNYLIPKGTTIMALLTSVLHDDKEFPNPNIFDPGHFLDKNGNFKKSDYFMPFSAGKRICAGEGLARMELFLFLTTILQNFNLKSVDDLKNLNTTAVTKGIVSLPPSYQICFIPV
CYP2B6 (Homo sapiens, UniProt P20813), sequence (P20813 whole entry, the tested form may be a part): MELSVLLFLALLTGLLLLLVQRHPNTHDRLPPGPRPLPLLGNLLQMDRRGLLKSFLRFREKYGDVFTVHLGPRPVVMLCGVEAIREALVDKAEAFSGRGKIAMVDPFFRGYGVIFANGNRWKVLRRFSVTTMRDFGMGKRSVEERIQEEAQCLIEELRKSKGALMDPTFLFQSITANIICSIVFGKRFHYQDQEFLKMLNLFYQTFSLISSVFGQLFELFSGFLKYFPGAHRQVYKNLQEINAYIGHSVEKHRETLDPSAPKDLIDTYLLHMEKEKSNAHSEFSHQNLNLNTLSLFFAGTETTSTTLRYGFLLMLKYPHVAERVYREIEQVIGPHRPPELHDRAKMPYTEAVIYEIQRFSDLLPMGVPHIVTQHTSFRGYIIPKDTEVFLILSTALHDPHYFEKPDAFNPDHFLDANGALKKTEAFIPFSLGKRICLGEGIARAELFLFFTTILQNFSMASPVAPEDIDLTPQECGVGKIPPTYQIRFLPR
CYP2C9, sequence (P11712 whole entry): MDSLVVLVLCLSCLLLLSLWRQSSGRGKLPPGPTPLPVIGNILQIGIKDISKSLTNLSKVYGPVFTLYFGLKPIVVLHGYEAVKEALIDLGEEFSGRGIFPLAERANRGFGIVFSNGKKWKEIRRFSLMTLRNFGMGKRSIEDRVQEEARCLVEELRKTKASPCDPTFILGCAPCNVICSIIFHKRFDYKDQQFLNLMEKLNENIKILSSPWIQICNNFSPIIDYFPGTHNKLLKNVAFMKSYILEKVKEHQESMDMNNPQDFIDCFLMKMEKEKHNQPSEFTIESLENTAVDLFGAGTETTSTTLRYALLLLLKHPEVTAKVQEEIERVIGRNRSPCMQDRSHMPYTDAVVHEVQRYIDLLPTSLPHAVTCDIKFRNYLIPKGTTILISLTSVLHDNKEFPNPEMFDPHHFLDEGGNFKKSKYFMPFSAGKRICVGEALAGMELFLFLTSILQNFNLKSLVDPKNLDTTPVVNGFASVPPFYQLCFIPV
CYP2D6, sequence (P10635 whole entry): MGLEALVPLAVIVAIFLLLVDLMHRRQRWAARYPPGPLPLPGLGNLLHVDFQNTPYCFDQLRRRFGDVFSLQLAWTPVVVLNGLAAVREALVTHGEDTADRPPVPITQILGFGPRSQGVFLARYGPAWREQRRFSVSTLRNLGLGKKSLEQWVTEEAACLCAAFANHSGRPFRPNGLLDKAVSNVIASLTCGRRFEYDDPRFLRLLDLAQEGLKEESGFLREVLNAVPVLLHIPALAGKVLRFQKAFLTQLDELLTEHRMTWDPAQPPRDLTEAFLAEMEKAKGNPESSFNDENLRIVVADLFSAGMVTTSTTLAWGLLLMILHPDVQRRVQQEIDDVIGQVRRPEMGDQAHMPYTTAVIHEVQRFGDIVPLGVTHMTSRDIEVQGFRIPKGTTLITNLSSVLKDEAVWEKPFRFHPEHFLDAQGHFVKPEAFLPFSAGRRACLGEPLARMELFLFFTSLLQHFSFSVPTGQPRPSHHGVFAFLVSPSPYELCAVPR

Compound: O=c1ccc2ccc(O)cc2o1 [7-hydroxycoumarin]
- remaining substrate in the positive control [1]: 18.8%

Compound: CC(O)CN1CCN(CC(=O)[O-])CCN(CC(=O)[O-])CCN(CC(=O)[O-])CC1.[Gd+3] (centres unmarked) [Gadoteridol, gadoteridol]
- CNR [2]: 1.79 ± 0.74
- r1 Relaxivity ([3]; 1.4 T, H2O): 3.2 (H2O) mM^−1 s^−1
- r1 Relaxivity ([3]; 1.5 T, H2O): 2.9 (H2O) mM^−1 s^−1
- r1 Relaxivity ([3]; 1.5 T, plasma): 4.1 mM⁻¹ s⁻¹
- r1 Relaxivity ([3]; 3.0 T, H2O): 2.8 (H2O) mM^−1 s^−1
- r1 Relaxivity ([3]; 3.0 T, plasma): 3.7 mM⁻¹ s⁻¹
- CNR ([4]; 10 minutes postinjection): 1.32 ± 0.58
- CNR ([4]; 30 minutes postinjection): 1.714 ± 0.69

Compound: CC(C)(O)c1ccccc1CC[C@@H](SCC1(CC(=O)O)CC1)c1cccc(/C=C/c2ccc3ccc(Cl)cc3n2)c1 [montelukast, reference compound]
- enzyme activity decreased by (CYP2C8): 80.0%

Compound: COc1ccc2[nH]c([S+]([O-])Cc3ncc(C)c(OC)c3C)nc2c1 (centres unmarked) [omeprazole, reference compound]
- increase of enzyme activity vs vehicle control (CYP1A2): about 40 fold
- increase of mRNA expression vs vehicle control (CYP1A2): about 62 fold

Compound: CCC1(c2ccccc2)C(=O)NC(=O)NC1=O [phenobarbital, reference compound]
- increase of enzyme activity vs vehicle control (CYP2B6 [5]): ~12 fold
- increase of mRNA expression vs vehicle control (CYP2B6 [5]): ~14 fold

Compound: C=C[C@H]1C[N@@]2CC[C@H]1C[C@@H]2[C@@H](O)c1ccnc2ccc(OC)cc12 [quinidine, reference compound]
- enzyme activity decreased by (CYP2D6): 91.2%

Compound: Nc1ccc(S(=O)(=O)Nc2ccnn2-c2ccccc2)cc1 [sulfaphenazole, reference compound]
- enzyme activity decreased by (CYP2C9): 87.4%

Compound: C[C@]12CC[C@H]3[C@@H](CCC4=CC(=O)CC[C@@]43C)[C@@H]1CC[C@@H]2O [testosterone, reference compound]
- remaining testosterone (systematic control) [6]: 11.4%
- remaining substrate in the positive control [1]: 9.29%

Compound: S=P(N1CC1)(N1CC1)N1CC1 [thiotepa, reference compound]
- enzyme activity decreased by (CYP2B6 [7]): 89.2%

Compound: TVRTSAD [ZD2]
- binding affinity to the EDB fragment (EDB protein fragment): moderate binding affinity
